Assay results gathered from unrelated publications.
Compare with care: the assays were run in different laboratories.
Organism: Klebsiella pneumoniae
Read-out: microbial growth

| SMILES | test | system | conditions | MIC |
| --- | --- | --- | --- | --- |
| NC1CCCCc2c1[nH]c1cc(Cl)c(Cl)cc21 (stereo not drawn) | broth dilution | ATCC10031 |  | 2 µg/mL |
| CC[C@H]1OC(=O)[C@H](C)C(=O)[C@H](C)[C@@H](O[C@@H]2O[C@H](C)C[C@H](N(C)C)[C@H]2O)[C@](C)(OC)C[C@@H](C)C(=O)[C@H](C)[C@H]2N(CCCCn3cnc(-c4cccnc4)c3)C(=O)O[C@]12C | broth dilution | ATCC700603 |  | 40 µM |
| CO[C@@H](C(N)=O)[C@H](NC(=O)c1ccc(NC(=O)c2ccc(C#N)cc2)cc1)C(=O)Nc1ccc(C(=O)Nc2ccc(C(=O)Nc3ccc(C(=O)O)cc3)c(O)c2OC(C)C)cc1 |  | DSM30104 |  | 8 µg/mL |
| O=C1NN=C(N=Cc2ccc(O)c(O)c2)C1=NNn1c(-c2ccccc2)nc2ccccc2c1=O | broth dilution |  | 24 h | 53.5 µM |
| Cc1c(CN(C)C(=O)/C=C/c2cnc3c(c2)CCC(=O)N3)oc2ccccc12 | broth dilution |  |  | > 32 µg/mL |
| CC(C)(O/N=C(\C(=O)N[C@@H]1C(=O)N2C(C(=O)[O-])=C(C[n+]3ccccc3)CS[C@H]12)c1csc(N)n1)C(=O)O | broth dilution | ATCC700603 |  | 5 µM |
| O=C(Nc1ccc([N+](=O)[O-])cc1F)c1ccccc1O | broth dilution | BAA1705 |  | > 64 µg/mL |
| CCc1c(Cl)c(O)c(Cl)c(O)c1C(=O)O[C@H]1[C@H](O)[C@H](OC)[C@H](OC/C2=C\C=C\C[C@H](O)/C(C)=C/[C@H](CC)[C@@H](O[C@@H]3OC(C)(C)[C@@H](OC(=O)C(C)C)[C@H](O)[C@@H]3O)/C(C)=C/C(C)=C/C[C@@H]([C@@H](C)O)OC2=O)O[C@@H]1C | broth dilution | ATCC700603 |  | 320 µM |
| CCn1cc(C(=O)O)c(=O)c2cc(F)c(N3CCNCC3)cc21 | broth dilution | ATCC43816 |  | 2 µM |
| CC1(C)S[C@@H]2[C@H](NC(=O)COc3ccccc3)C(=O)N2[C@H]1C(=O)O |  |  | 18 h, clinical isolate | > 128 µg/mL |
| CN(C)[C@@H]1C(O)=C(C(N)=O)C(=O)[C@@]2(O)C(O)=C3C(=O)c4c(cc5ccc(CN6CCCCC6)cc5c4O)C[C@H]3C[C@@H]12 | broth dilution | ATCC13883 |  | 4 µg/mL |
| Cc1c(CN(C)C(=O)/C=C/c2cnc3c(c2)CC(CCN)C(=O)N3)oc2ccccc12.Cl (stereo not drawn) | broth dilution | BAA2470 |  | 4 µg/mL |
| CCCCCCC#Cc1cncc(-c2nnc(SCc3ccc(C#N)cc3)n2C)c1 |  |  |  | ≥ 20 µg/mL |
| CC(=O)O[C@H]1C[C@@]2(C)[C@@H](C[C@@H](O)[C@H]3[C@@]4(C)CC[C@@H](O)[C@@H](C)[C@@H]4CC[C@@]32C)/C1=C(\CCC=C(C)C)C(=O)O | broth dilution | ATCC700603 |  | 640 µM |
| Cn1c(SCc2ccc(Cl)cc2)nnc1-c1cncc(C#Cc2ccccc2)c1 |  |  |  | ≥ 20 µg/mL |
| CN(C)[C@@H]1C(O)=C(C(N)=O)C(=O)[C@@]2(O)C(O)=C3C(=O)c4c(cc5ccc(-c6ccccc6)cc5c4O)C[C@H]3C[C@@H]12 | broth dilution | ATCC13883 |  | 32 µg/mL |
| CC1=NN(CNc2c(O)c(S(=O)(=O)O)cc3ccccc23)C(=O)C1=NNn1c(-c2ccccc2)nc2ccccc2c1=O | broth dilution |  | 24 h | 83.7 µM |
| NC[C@H]1O[C@H](O[C@H]2[C@H](O)[C@@H](O[C@H]3O[C@H](CO)[C@@H](O)[C@H](N)[C@H]3O)[C@H](N)C[C@@H]2N)[C@H](N)C[C@@H]1O |  |  |  | 0.5 to 1 µg/mL |
